Measurements from ChEMBL document CHEMBL1165965, “Synthesis and structure-activity relationships of 1,2,3,4-tetrahydropyrido[2,3-b]pyrazines as potent and selective inhibitors of the anaplastic lymphoma kinase” (Bioorg Med Chem, 2010).

How the values were obtained:
[1] = biological target: Dual specificity protein kinase CLK4 (Homo sapiens) (UniProt Q9HAZ1); test: Inhibition of CLK4 at 1 uM
Outline: (§1)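 Single-concentration screen using Ambit Bioscience KINOMEscan technology across a panel of 250–400 kinases. Per-kinase inhibition from this screen was summarized as S(90), the fraction of kinases inhibited by more than 90%.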

[2] = biological target: T1, Homeodomain-interacting protein kinase 4 (Homo sapiens) (UniProt Q8NE63); test: Inhibition of HIPK4 at 1 uM
T1 sequence (whole entry): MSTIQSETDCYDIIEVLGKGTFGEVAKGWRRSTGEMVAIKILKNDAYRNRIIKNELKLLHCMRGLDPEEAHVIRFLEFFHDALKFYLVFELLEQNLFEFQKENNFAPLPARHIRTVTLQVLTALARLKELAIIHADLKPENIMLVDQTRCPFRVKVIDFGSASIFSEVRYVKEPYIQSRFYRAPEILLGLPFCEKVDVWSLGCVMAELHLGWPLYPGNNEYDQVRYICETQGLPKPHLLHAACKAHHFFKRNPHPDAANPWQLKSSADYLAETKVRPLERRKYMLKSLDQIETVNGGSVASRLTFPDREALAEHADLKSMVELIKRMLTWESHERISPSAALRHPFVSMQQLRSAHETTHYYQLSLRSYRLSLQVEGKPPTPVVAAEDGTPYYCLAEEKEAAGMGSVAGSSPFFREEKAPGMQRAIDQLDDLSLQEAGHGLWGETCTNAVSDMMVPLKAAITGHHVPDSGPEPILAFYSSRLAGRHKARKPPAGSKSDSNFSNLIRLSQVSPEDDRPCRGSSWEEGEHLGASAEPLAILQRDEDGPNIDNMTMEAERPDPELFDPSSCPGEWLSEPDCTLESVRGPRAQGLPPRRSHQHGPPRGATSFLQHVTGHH

[3] = biological target: Serine/threonine-protein kinase PAK 1 (Homo sapiens) (UniProt Q13153); test: Inhibition of PAK1 at 1 uM
[4] = biological target: Casein kinase I isoform gamma-1 (Homo sapiens) (UniProt Q9HCP0); test: Inhibition of CSNK1G1 at 1 uM; outline: as §1
[5] = biological target: T2, Ephrin type-A receptor 1 (Homo sapiens) (UniProt P21709); test: Inhibition of EPHA1 at 1 uM; outline: as §1
T2 sequence (whole entry): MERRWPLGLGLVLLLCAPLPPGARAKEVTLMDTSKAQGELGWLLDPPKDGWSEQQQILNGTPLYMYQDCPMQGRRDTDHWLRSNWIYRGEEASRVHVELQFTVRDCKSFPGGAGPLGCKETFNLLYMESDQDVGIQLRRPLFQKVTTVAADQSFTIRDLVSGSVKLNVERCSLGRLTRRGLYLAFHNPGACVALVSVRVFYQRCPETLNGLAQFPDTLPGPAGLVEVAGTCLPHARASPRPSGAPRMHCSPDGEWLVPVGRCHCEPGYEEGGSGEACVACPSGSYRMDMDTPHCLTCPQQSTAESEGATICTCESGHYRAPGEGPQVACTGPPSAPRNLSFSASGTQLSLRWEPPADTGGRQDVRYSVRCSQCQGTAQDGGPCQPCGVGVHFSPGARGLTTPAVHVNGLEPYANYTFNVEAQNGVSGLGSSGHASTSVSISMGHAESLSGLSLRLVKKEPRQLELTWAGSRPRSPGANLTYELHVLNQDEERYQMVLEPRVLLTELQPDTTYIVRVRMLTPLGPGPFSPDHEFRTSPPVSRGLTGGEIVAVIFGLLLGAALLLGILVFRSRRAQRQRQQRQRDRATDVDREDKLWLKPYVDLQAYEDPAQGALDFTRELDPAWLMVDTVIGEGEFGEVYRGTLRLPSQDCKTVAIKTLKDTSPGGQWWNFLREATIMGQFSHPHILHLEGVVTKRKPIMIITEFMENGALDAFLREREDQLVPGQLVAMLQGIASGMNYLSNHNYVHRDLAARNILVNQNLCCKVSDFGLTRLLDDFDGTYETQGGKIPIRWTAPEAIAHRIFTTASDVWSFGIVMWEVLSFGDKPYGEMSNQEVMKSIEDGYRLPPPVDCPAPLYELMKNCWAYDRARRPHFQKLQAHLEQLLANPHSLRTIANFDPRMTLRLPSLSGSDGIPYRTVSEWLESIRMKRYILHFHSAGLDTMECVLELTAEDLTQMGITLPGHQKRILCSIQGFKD

[6] = biological target: Macrophage colony-stimulating factor 1 receptor (Homo sapiens) (UniProt P07333); test: Inhibition of CSF1R at 1 uM; outline: as §1
[7] = biological target: Homeodomain-interacting protein kinase 3 (Homo sapiens) (UniProt Q9H422); test: Inhibition of HIPK3 at 1 uM
[8] = biological target: Tyrosine-protein kinase receptor UFO (Homo sapiens) (UniProt P30530); test: Inhibition of AXL at 1 uM
Outline: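 Ambit KINOMEscan screen at a single concentration across a 250–400 kinase panel, recorded as percent inhibition. Selectivity was expressed as S(90), the fraction of kinases inhibited >90%.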

Homeodomain-interacting protein kinase 3 (Homo sapiens), sequence (Q9H422 whole entry, looked up): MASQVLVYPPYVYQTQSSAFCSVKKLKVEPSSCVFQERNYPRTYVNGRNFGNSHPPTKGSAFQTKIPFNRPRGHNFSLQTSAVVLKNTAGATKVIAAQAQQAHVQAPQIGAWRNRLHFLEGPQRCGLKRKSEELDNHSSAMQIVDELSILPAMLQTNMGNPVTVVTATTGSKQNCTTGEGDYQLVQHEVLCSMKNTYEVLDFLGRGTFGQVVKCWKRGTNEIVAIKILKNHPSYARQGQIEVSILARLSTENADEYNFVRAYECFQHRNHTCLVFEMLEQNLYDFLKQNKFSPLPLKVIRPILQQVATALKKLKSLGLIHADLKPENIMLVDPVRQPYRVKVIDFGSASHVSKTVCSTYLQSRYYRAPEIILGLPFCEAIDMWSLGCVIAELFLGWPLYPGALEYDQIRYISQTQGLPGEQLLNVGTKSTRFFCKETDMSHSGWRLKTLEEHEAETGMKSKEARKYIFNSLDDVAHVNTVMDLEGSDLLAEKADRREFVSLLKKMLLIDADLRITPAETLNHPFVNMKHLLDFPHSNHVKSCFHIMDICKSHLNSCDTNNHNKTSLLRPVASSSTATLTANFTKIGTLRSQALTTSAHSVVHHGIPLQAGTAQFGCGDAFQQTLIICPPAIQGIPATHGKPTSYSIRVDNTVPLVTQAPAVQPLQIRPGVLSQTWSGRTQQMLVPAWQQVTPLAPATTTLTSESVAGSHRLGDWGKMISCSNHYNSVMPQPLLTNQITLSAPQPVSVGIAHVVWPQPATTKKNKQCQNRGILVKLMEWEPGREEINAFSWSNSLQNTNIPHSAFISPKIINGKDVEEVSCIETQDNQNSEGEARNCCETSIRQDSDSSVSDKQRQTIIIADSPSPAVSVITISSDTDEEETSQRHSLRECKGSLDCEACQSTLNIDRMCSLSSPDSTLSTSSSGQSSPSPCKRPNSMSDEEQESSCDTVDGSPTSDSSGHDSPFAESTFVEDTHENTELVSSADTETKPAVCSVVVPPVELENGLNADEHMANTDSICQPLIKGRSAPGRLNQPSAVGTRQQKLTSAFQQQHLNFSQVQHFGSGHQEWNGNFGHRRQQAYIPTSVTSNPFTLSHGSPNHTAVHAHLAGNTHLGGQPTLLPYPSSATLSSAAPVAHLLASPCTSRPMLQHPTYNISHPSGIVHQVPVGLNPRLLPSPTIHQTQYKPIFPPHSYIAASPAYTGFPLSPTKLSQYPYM
Macrophage colony-stimulating factor 1 receptor (Homo sapiens), sequence (P07333 whole entry): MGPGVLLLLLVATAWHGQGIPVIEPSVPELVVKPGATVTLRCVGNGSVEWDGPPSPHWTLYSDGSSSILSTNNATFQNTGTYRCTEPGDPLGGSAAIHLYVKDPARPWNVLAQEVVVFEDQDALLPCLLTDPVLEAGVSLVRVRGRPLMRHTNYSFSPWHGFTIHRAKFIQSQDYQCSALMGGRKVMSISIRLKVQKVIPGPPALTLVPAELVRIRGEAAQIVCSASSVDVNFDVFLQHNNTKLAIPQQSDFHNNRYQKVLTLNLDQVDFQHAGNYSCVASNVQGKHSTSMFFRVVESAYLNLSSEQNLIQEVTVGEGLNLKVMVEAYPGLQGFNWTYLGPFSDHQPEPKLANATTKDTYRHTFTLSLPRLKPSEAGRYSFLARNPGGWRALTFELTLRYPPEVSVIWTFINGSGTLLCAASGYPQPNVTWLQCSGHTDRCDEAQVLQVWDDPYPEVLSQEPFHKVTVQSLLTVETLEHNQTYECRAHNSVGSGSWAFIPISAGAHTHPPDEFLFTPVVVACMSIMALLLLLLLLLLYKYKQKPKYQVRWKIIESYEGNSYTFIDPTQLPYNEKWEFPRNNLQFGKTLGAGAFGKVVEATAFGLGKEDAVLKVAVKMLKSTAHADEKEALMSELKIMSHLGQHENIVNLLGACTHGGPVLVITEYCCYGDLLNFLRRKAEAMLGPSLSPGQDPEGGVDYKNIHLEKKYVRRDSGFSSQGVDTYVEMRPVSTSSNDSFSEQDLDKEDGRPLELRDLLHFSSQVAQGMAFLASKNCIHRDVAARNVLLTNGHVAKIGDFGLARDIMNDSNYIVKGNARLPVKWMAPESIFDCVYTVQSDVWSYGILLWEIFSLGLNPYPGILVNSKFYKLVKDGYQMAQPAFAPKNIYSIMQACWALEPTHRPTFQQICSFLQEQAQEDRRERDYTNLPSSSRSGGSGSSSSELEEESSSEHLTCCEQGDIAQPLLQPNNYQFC
Dual specificity protein kinase CLK4 (Homo sapiens), sequence (Q9HAZ1 whole entry, looked up): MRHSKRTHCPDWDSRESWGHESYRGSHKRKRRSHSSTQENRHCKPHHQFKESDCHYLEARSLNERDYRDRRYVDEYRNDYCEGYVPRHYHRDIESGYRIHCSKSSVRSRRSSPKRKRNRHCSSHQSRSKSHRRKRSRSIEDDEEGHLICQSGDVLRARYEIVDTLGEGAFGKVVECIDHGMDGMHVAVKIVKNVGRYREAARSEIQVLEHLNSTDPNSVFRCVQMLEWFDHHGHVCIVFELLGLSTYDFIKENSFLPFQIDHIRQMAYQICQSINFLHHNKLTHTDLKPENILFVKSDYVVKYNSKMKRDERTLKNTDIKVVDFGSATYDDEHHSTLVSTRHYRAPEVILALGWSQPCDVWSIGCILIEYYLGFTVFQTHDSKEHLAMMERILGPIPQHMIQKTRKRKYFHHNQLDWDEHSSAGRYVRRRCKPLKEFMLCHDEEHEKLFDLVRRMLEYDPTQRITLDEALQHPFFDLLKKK
Casein kinase I isoform gamma-1 (Homo sapiens), sequence (Q9HCP0 whole entry, looked up, canonical isoform): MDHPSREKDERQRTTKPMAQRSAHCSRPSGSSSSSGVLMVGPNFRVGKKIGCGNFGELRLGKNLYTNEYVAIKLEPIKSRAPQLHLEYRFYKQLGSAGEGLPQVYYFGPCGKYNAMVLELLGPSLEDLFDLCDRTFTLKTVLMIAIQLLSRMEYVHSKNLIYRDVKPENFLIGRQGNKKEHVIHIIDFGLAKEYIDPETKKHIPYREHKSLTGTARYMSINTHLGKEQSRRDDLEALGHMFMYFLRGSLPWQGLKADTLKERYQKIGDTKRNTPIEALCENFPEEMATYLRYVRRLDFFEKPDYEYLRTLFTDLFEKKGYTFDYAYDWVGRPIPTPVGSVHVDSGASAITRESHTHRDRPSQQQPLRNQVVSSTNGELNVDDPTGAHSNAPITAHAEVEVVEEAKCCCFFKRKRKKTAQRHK
Serine/threonine-protein kinase PAK 1 (Homo sapiens), sequence (Q13153 whole entry, canonical isoform): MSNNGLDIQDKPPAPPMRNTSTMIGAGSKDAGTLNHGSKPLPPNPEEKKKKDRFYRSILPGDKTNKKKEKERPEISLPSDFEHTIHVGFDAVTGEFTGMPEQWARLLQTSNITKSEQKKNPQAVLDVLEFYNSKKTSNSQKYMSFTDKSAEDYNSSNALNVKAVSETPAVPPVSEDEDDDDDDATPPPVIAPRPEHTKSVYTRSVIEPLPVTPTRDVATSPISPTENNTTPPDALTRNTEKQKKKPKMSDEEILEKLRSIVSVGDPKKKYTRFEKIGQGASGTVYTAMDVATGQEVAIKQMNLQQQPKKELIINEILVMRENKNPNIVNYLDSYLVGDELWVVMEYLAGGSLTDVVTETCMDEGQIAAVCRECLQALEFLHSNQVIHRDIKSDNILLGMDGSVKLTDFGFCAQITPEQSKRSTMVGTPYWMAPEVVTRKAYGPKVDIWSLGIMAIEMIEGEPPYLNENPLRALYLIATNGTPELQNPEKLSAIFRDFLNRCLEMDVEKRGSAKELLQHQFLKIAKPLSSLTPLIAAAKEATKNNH
Tyrosine-protein kinase receptor UFO (Homo sapiens), sequence (P30530 whole entry): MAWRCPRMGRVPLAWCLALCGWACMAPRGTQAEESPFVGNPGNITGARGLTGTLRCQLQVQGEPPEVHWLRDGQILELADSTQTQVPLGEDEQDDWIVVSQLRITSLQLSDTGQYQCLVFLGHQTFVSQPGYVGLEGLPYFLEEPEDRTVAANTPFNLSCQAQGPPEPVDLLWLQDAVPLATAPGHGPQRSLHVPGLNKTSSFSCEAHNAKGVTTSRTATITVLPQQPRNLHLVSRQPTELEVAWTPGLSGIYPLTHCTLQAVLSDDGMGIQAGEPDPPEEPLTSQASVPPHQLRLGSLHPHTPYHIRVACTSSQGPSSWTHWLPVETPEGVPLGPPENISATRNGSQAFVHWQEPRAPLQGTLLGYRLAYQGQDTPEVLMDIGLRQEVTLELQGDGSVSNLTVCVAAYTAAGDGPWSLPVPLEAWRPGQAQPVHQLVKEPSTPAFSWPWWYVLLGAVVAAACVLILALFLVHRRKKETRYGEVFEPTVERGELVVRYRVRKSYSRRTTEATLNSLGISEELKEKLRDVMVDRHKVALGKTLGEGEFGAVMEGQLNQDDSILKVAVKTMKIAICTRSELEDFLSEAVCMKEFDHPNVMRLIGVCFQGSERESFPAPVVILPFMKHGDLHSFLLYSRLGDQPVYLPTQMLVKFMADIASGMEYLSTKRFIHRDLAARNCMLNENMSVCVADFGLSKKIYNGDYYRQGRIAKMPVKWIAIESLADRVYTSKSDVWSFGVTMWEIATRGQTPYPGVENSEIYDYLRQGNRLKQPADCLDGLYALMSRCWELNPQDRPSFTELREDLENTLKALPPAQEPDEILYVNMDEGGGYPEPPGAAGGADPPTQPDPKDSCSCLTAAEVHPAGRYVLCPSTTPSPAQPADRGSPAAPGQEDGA

Row | SMILES | inhibition [1] | inhibition [2] | inhibition [3] | inhibition [4] | inhibition [5] | inhibition [6] | inhibition [7] | inhibition [8]
1 | CN1CCN(c2ccc(-c3cnc4c(c3)N(Cc3cc(F)ccc3F)CCN4)cn2)CC1 | < 50% | < 50% | < 50% | < 50% | 62.1% | < 50% | < 50% | < 50%
2 | O=C(c1ccc(-c2cnc3c(c2)N(Cc2cc(Cl)ccc2C(F)(F)F)CCN3)cc1)N1CCC(N2CCCC2)CC1 | < 50% | – | < 50% | < 50% | 81% | 96.6% | – | 93%
3 | O=C(c1ccc(-c2cnc3c(c2)N(Cc2cc(Cl)ccc2C(F)(F)F)CCN3)cc1)N1CCCCC1 | < 50% | – | < 50% | < 50% | < 50% | < 50% | – | < 50%
4 | CN1CCN(c2ccc(-c3cnc4c(c3)N(Cc3c(F)ccc(F)c3Cl)CCN4)cn2)CC1 | < 50% | < 50% | < 50% | < 50% | < 50% | 96% | < 50% | < 50%
5 | COC1CCN(C(=O)c2ccc(-c3cnc4c(c3)N(Cc3cc(Cl)ccc3C(F)(F)F)CCN4)cc2)CC1 | < 50% | – | < 50% | < 50% | < 50% | 74.2% | – | < 50%
6 | O=C(O)c1ccc(-c2cnc3c(c2)N(Cc2cc(Cl)ccc2C(F)(F)F)CCN3)cc1 | < 50% | – | < 50% | < 50% | < 50% | < 50% | – | < 50%
7 | CC(=O)N1CCN(c2cc(-c3cnc4c(c3)N(Cc3cc(Cl)ccc3C(F)(F)F)CCN4)ccn2)CC1 | < 50% | < 50% | < 50% | < 50% | < 50% | 93% | < 50% | < 50%
8 | FC(F)(F)c1ccc(Cl)cc1CN1CCNc2ncc(-c3ccnc(N4CCNCC4)c3)cc21 | < 50% | < 50% | < 50% | < 50% | < 50% | 99% | < 50% | < 50%
9 | CN1CCN(c2ccc(-c3cnc4c(c3)N(Cc3cc(Cl)ccc3C(F)(F)F)CCN4)cn2)CC1 | < 50% | < 50% | < 50% | < 50% | < 50% | 88% | < 50% | < 50%
10 | CN1CCN(c2ccc(-c3cnc4c(c3)N(Cc3cc(Cl)ccc3Cl)CCN4)cn2)CC1 | < 50% | < 50% | < 50% | < 50% | < 50% | 88% | < 50% | < 50%
